RanGTP-Imp inh – inhibitors of RanGTP-importin-beta interaction, primary screen, biochemical, FRET, CFP-Ran, YFP-importin-beta, homogeneous. Ran GTPase (GTP-bound) - importin-beta complex. cell-free CFP-Ran/YFP-importin-beta FRET ratio. inhibition, % (no concentration beside the values). 1.1% of 300,000 active. AID 2216, 2009;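 active = more than half of the replicate wells show a fall in the fluorescence ratio signal beyond about 16%, limit read from the data, passing the limit was not always enough; inconclusive = exactly half of the replicate wells pass the set limit; inactive = fewer than half of replicates pass the limit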
Runt-SMMHC FRET – inhibitors of RUNX1 Runt–CBFb-SMMHC binding, primary screen, biochemical, FRET, Cerulean-Runt, Venus-CBFb-SMMHC, uHTS | Runt-related transcription factor 1 (Homo sapiens) + Core-binding factor subunit beta … | Cerulean-Runt/Venus-CBFb-SMMHC FRET ratio 530/480, 1 h | inhibition, % at 20 µM | 0.74% of 220,000 active;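 active = mean inhibition across duplicate retests at 20 µM reaching about 50%, limit read from the data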;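 also: inhibitors lower the FRET ratio by blocking Runt binding to CBFb-SMMHC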
EBV gp42 block – Epstein-Barr virus gp42 inhibitors, primary screen, biochemical, uHTS, fluorescence polarization. Fluorescence polarization binding assay, mP read-out. AID 1085, 2008. 0.42% of 220,000 active. inhibition, % (tested at 21.74 µM). Glycoprotein 42 (Epstein-Barr virus (strain AG876)), Q1HVG2; in the data active = inhibition above about 50%
Target sequence (Q1HVG2 whole entry, looked up): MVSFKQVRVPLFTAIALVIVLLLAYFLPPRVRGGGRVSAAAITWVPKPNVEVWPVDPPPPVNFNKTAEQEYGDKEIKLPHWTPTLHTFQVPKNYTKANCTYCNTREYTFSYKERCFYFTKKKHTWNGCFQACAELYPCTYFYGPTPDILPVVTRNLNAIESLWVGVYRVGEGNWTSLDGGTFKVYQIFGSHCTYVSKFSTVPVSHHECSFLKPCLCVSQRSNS
MEX-5 binding – MEX-5 zinc finger RNA-binding disruptors – biochemical, C. elegans, fluorescence polarization, MLPCN library, primary screen | Zinc finger protein mex-5 (Caenorhabditis elegans), Q9XUB2 | MEX-5/FITC-TCR2 RNA binding; active compounds read low | activity score (negative = inhibition of binding), % at 10 µM | 0.38% of 300,000 active | AID 1832, 2009;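 active = inhibition past about -25% in most replicates, and total fluorescence under double the plate's negative control median, limit read from the data; inconclusive = replicates evenly split on the limit, or fluorescence at least double controls; inactive = too little inhibition in most replicates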
LANA-H2B inh – blockers of LANA interaction with H2A/H2B – biochemical, FP readout, HTS, primary screen; inhibition, % (no concentration beside the values); 0.6% of 320,000 active; cell-free LANA-H2A/H2B peptide, fluorescence polarization; in the data active = inhibition mostly above about 10%, no sharp cut-off; inactive = mostly below about 6.7%
Runt-CBFb FRET – inhibitors of RUNX1 Runt–CBFb binding, primary screen, biochemical, FRET, Cerulean-Runt, Venus-CBFb, uHTS; AID 1496, 2009; inhibition, % at 20 µM; 0.46% of 220,000 active; Cerulean-Runt/Venus-CBFb FRET ratio 530/480, 1 h;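 active = inhibition over about 50% at 20 µM in the single-dose screen, limit read from the data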
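Measured by: fluorescence energy transfer, 422 nm excitation, 530/480 nm emission; test system: Cerulean-tagged RUNX1 Runt domain (FRET donor) fusion protein; buffer or medium: Tris pH 7.5 buffer with BSA; compound: one dose, 20 µM compound, 1% DMSO; times: two 1 h room-temperature incubations shielded from light; benchmarks: unlabeled CBFb 5 µM, positive control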
Hits are given with their value. Hits are enriched below; roughly 2.4% of the tested compounds scored in any of these assays.

How did COc1cc(C(CC(=O)N2CCCC2)c2c(OC)cc(OC)c3ccc(=O)oc23)cc(OC)c1OC (stereo not drawn) do in these assays?
RanGTP-Imp inh: inactive; Runt-SMMHC FRET: inactive; EBV gp42 block: inactive; MEX-5 binding: -38.6; LANA-H2B inh: inactive; Runt-CBFb FRET: inactive

How did CCN(CC)CCSc1nc2ccc(OC)cc2[nH]1 do in these assays?
RanGTP-Imp inh: inactive; Runt-SMMHC FRET: inactive; EBV gp42 block: inactive; MEX-5 binding: inactive; LANA-H2B inh: inactive; Runt-CBFb FRET: inactive

What do the screens show for `CC[C@H](C)/C=C(C)/C=C/C1=CC2=CC(=O)[C@]3(C)OC(=O)[C@@H](C(C)=O)[C@@H]3C2=CO1`?
RanGTP-Imp inh: 55; Runt-SMMHC FRET: 85; EBV gp42 block: inactive; MEX-5 binding: inactive; LANA-H2B inh: inactive; Runt-CBFb FRET: inactive

What do the screens show for `O=C(CN1C(=O)CCS(=O)(=O)c2ccccc21)Nc1ccc(Cl)cc1`?
RanGTP-Imp inh: inactive; MEX-5 binding: inactive; LANA-H2B inh: inactive

Results for CCN1Cc2c(/C=C/c3ccccc3)nc3ccc(OC)cc3c2N(c2cccc(Cl)c2)C1 ?
RanGTP-Imp inh: inactive; Runt-SMMHC FRET: inactive; EBV gp42 block: inactive; MEX-5 binding: inactive; LANA-H2B inh: inactive; Runt-CBFb FRET: inactive

How did COCc1ccc(C(=O)N(C)C2CCCN(Cc3ccccc3F)C2)o1 (stereo not drawn) do in these assays?
RanGTP-Imp inh: inactive; MEX-5 binding: inactive; LANA-H2B inh: inactive

Results for CCN(CC)CCCC(C)Nc1c2ccc(Cl)cc2nc2ccc(OC)cc12 (stereo not drawn) ?
Runt-SMMHC FRET: 85.4; EBV gp42 block: 117.6; Runt-CBFb FRET: inactive

Results for N=c1c(S(=O)(=O)c2ccc(Br)cc2)cc2c(=O)n3ccccc3nc2n1Cc1ccccc1 ?
RanGTP-Imp inh: inactive; MEX-5 binding: inactive; LANA-H2B inh: inactive

What do the screens show for `CC1CCN(c2ccc(C(=O)OCC(=O)NCCN3C(=O)CSC3=O)cc2[N+](=O)[O-])CC1`?
RanGTP-Imp inh: inactive; Runt-SMMHC FRET: inactive; EBV gp42 block: inactive; MEX-5 binding: inactive; LANA-H2B inh: inactive; Runt-CBFb FRET: inactive

Results for COc1ccc(N=C2NC(=O)S/C2=C\c2ccc(N(C)C)cc2)cc1 ?
RanGTP-Imp inh: inactive; Runt-SMMHC FRET: inactive; EBV gp42 block: 95; MEX-5 binding: inactive; LANA-H2B inh: inactive; Runt-CBFb FRET: inactive

What do the screens show for `CCOc1ccc(S(=O)(=O)Nc2cccc(C(=O)N(C)Cc3cccc(OC)c3OC)c2)cc1`?
RanGTP-Imp inh: inactive; MEX-5 binding: inactive; LANA-H2B inh: inactive

Results for O=C(COC(=O)c1ccc(O)cc1O)Nc1ccc(Cl)cn1 ?
RanGTP-Imp inh: inactive; MEX-5 binding: inactive; LANA-H2B inh: inactive

Results for CC(C)[C@H](NC(=O)c1c(F)cccc1F)C(=O)Nc1cccc(Br)c1 ?
RanGTP-Imp inh: inactive; MEX-5 binding: inactive; LANA-H2B inh: inactive

How did S=c1nc(-c2cccc(Cl)c2)[nH][nH]1 do in these assays?
RanGTP-Imp inh: inactive; Runt-SMMHC FRET: inactive; EBV gp42 block: inactive; MEX-5 binding: inactive; LANA-H2B inh: inactive; Runt-CBFb FRET: inactive

How did O=C(c1ccccc1)c1ccc(O)cc1O do in these assays?
RanGTP-Imp inh: inactive; Runt-SMMHC FRET: inactive; EBV gp42 block: 67; MEX-5 binding: inconclusive; LANA-H2B inh: 45; Runt-CBFb FRET: inactive

Results for Cc1ccc(CNc2ccc3c(c2)ncn3C(C)(C)C)cc1 ?
RanGTP-Imp inh: 36.1; Runt-SMMHC FRET: inactive; EBV gp42 block: inactive; MEX-5 binding: inactive; LANA-H2B inh: inactive; Runt-CBFb FRET: inactive

What do the screens show for `COc1ccc(Nc2nc3ccc(OC)cc3s2)cc1`?
RanGTP-Imp inh: inactive; Runt-SMMHC FRET: inactive; EBV gp42 block: inactive; MEX-5 binding: inactive; LANA-H2B inh: inactive; Runt-CBFb FRET: inactive

How did COC(=O)CC1COc2ccccc2N1C(=O)c1ccc(Cl)cc1 (stereo not drawn) do in these assays?
RanGTP-Imp inh: 179.2; Runt-SMMHC FRET: inactive; EBV gp42 block: inactive; MEX-5 binding: inactive; LANA-H2B inh: inactive; Runt-CBFb FRET: inactive
